EP2 mod = EP2 receptor (human) modulation. P43116. EP2-expressing cells, cAMP HTRF FRET, PGE2 co-stimulation. induction, % at 25 µM. hit rate 0.83% among 260,000;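 active = compounds whose cAMP rise, as percent of the full-agonist control response, exceeds 60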;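 note: rat C6 glioma line stably carrying human EP2 under a CMV promoter; the protocol text gives 20 µM as final concentration; 100% = response of wells given 1 µM PGE2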
Target sequence (P43116 whole entry, looked up): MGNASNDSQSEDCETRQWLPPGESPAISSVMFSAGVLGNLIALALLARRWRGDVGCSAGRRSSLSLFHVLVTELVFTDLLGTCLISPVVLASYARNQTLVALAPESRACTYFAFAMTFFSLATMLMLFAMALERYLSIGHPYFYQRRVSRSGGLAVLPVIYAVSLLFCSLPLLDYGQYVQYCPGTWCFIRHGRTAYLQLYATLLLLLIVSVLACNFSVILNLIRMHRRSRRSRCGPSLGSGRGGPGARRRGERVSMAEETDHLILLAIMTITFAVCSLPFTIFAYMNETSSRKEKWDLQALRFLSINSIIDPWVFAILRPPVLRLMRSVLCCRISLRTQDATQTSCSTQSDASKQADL
Granule exo inh = blocks lytic granule exocytosis; TALL-104 LAMP-1 surface exposure, flow cytometry; cells stimulated with thapsigargin and PMA; inhibition, % at 10 µM; hit rate 0.66% among 360,000;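 active = inhibition above about 55%, limit read from the data; inconclusive = no clear call, values can overlap the other calls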
MC4R antag cAMP = antagonists of human melanocortin 4 receptor (MC4R); hit rate 0.48% among 360,000; inhibition, % at 6.5 µM; MC4R-expressing cells, MTII-stimulated cAMP, LANCE TR-FRET;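 active = inhibition above its plate's cutoff, the mean of tested wells on that plate plus 3 SD, cut at about 29% in these data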;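 note: 0% = Melanotan II alone and 100% = Melanotan II plus saturating MCL0020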
Target sequence (P32245 whole entry, looked up): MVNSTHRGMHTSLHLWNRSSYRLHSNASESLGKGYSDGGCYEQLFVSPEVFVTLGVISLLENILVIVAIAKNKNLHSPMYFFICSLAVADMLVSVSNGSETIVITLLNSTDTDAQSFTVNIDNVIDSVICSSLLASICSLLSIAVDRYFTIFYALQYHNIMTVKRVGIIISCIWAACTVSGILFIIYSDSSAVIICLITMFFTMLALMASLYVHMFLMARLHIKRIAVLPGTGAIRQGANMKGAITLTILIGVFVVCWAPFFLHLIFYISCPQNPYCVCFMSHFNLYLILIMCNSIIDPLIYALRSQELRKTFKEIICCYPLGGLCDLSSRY
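Assay system: human MC4R-expressing U2OS cells; reagent: Melanotan II stimulation of cells; dosing: 6.5 µM single dose; timing: compound 30 min, challenge 1 h, detection 1 h; signal: TR-FRET cAMP assay; replicates: one well per compound, no replicates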
MC4R barr agon = activates human MC4R beta-arrestin recruitment. P32245. U2OS MC4R beta-arrestin complementation, luminescence; percent of melanotan II response, DMSO zero. activation, % at 8.9 µM. hit rate 0.98% among 360,000;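 active = activation above a per-plate cutoff, the mean activation of sample wells on that plate plus 3 SD, cut at about 8% in these data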
EP2 antag = EP2 receptor (human) inhibition | P43116 | C6 glioma cells expressing human EP2, cAMP TR-FRET; cells stimulated with saturating PGE2 | inhibition, % at 25 µM | hit rate 0.52% among 260,000;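 active = percent inhibition above 40 after rounding to a whole number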;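 note: rat C6 glioma host cells with rolipram phosphodiesterase inhibitor present; the protocol text gives 20 µM as final concentration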
T cell modulator = T cell immune modulators affecting CD8 T cell-vesicle binding | 2C CD8+ T cell-vesicle binding, flow cytometry; stronger effect = lower value | response (vesicle binding), % at 7 µM | hit rate 0.068% among 330,000 | AID 2052;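 active = response, share of CD8 T cells binding vesicles, and their 90th percentile fluorescence all below set limits, cut at about 80% in these data, passing the limit was not always enough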;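 note: values below 100% mean blocked vesicle binding to the CD8+ T cells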
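Assay system: 2C TCR transgenic mouse naive CD8+ T cells, MACS-purified | Read-out: CD8+ gate FL2 mean fluorescence as % of same-row positive control | Signal: High-throughput flow cytometry with anti-B7-1 and anti-CD8 staining | Timing: Binding step 1.5 h, 37 °C, antibody labelling 20 min, ice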
U2OS cAMP counter = nonselective cAMP signaling inhibitor, MC4R antagonist counter-screen; shares compounds with MC4R antag cAMP; parental U2OS, forskolin cAMP, LANCE TR-FRET; inhibition, % at 6.5 µM; hit rate 26% among 1,600; AID 602193;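 active = mean inhibition over triplicates above the low-control well mean plus 3 SD, set per campaign, cut at about 13% in these data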;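 note: signal is single emission at 671 nm which falls as cellular cAMP rises; 0% = forskolin-stimulated wells and 100% = buffer without forskolin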
MC4R antag conf = human MC4R cAMP antagonism confirmation; hit rate 27% among 1,600; shares compounds with MC4R antag cAMP; inhibition, % at 6.5 µM; MC4R-expressing cells, MTII-stimulated cAMP, TR-FRET; in the data active = inhibition above about 29%;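 note: 0% = agonist stimulated wells alone and 100% = agonist stimulated wells plus saturating reference antagonist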
The depositor's hits bear a star; i = inactive; ? = inconclusive; nt = no result given. Compounds with a hit are over-represented: about 2.6% of the library has one in this group of screens.

SMILES	EP2 mod	Granule exo inh	MC4R antag cAMP	MC4R barr agon	EP2 antag	T cell modulator	U2OS cAMP counter	MC4R antag conf
CC1CCCCN1S(=O)(=O)c1cnc(Cl)c(Br)c1 (stereo not drawn)	3	10	33*	-1	4	205	13	16
O=C(c1cccs1)N(Cc1nc2sc3c(c2c(=O)[nH]1)CCCC3)C1CCCC1	27	-3	30*	4	9	153	-14	-28
O=C(/C=C/c1ccco1)OCc1nnc(-c2ccc(Cl)cc2)o1	-74	4	32*	-2	8	747	1	-8
COc1ccc2sc(-c3ccc(N(C)C)cc3)c(C#Cc3cncn3C)c2c1	nt	7	38*	5	nt	289	-1	37*
COc1ccc(Cl)cc1NC(=O)C1CCCN(c2c(Cc3ccccc3)c(C)nc3ncnn23)C1 (stereo not drawn)	-50	nt	nt	nt	11	nt	nt	nt
COc1ccc(/C=N/NC(=O)c2ccc3c(c2)OCO3)cc1	nt	-6	6	1	nt	143	nt	nt
CNC(=O)N(O)C1N(/N=C/c2ccccc2F)C(=S)SC1(C)C (stereo not drawn)	nt	0	-1	0	nt	256	nt	nt
CCCN1/C(=C/c2ccc3ccc(OC)cc3[n+]2CCC)Sc2cc(C)ccc21	-71	nt	nt	nt	26	nt	nt	nt
O=C1c2ccc([N+](=O)[O-])cc2S(=O)(=O)N1Cc1ccccc1	nt	9	33*	-3	nt	139	28*	50*
CC(C)N(Cc1ccccc1)C(=O)COC(=O)c1cnc(Cl)c(Cl)c1	nt	21	45*	-4	nt	552	33*	52*
COC(=O)C(CC(C)C)NC(=O)/C=C/c1ccc(Cl)cc1 (stereo not drawn)	20	4	35*	2	5	343	7	20
CCOC(=O)c1c(NC(=S)Nc2ccccc2)sc2c1CC(C)(C)SC2	-1	1	35*	-4	5	205	2	16
COc1cc(NC(=O)c2cc3cccc(OC)c3o2)cc(C(=O)Nc2cccc(C(F)(F)F)c2)c1	3	2	33*	0	21	502	0	-3
Cc1ccc(C)c(NC(=O)CCC(=O)N/N=C/c2ccc3c(c2)OCO3)c1	-47	17	31*	1	7	288	-1	7
Cc1cc(C)c2[nH]c(=O)c(CN(Cc3ccco3)C(=O)NC3CCCCC3)cc2c1	27	nt	nt	nt	6	nt	nt	nt
Cc1cccnc1NC(=O)C(C)N1C(=O)c2ccccc2C1=O (stereo not drawn)	-9	3	31*	1	2	537	-5	-18
CN(Cc1cccs1)C(=O)COc1cccc2c1OC(C)(C)C2	nt	18	3	-2	nt	658	nt	nt
O=C1OCCC1Sc1nc2ccccc2c(=O)n1Cc1ccc(F)cc1 (stereo not drawn)	17	2	3	0	7	477	nt	nt
O=C(COC(=O)c1cnc(Cl)c(Cl)c1)NCc1cccs1	-21	0	36*	-2	5	280	22*	35*
COc1cc(C(=S)N2CCOCC2)ccc1OS(=O)(=O)c1ccccc1[N+](=O)[O-]	-16	-4	33*	-1	11	248	-1	-5
Cc1ccc(CNC(=O)C2CCC(CNS(=O)(=O)c3cccc4cccnc34)CC2)cc1 (stereo not drawn)	nt	0	24	-1	nt	461	nt	nt
CCc1nn(CC(=O)N(Cc2cccnc2)C2CC2)c(=O)c2cc3ccsc3n12	-7	nt	nt	nt	nt	nt	nt	nt
Cc1cccc(OCC(=O)NNC(=O)c2ccccc2OCc2c(C)noc2C)c1	nt	-4	-3	-1	nt	283	nt	nt
O=C(c1ccccc1)C(CCC(CN1CCOCC1)C(=O)c1ccccc1)CN1CCOCC1 (stereo not drawn)	9	76*	41*	-1	8	414	-4	-2
O=C(CN1CCN(S(=O)(=O)c2cccc(F)c2)CC1)NCC1(N2CCOCC2)CCCCC1	nt	-4	1	1	nt	248	nt	nt
SMILES	EP2 mod	Granule exo inh	MC4R antag cAMP	MC4R barr agon	EP2 antag	T cell modulator	U2OS cAMP counter	MC4R antag conf
CCOC(=O)C(=N/O)/C(C)=N/NC(C)=O	11	-1	13	-1	2	295	nt	nt
Cc1csc(NC(=O)c2nc(-c3ccccc3)n(-c3ccccc3)n2)n1	7	-3	3	-2	3	196	nt	nt
CCN1C(=O)C2(C(C(=O)c3cc4ccccc4o3)=C(O)C(=O)N2CCCN2CCOCC2)c2ccccc21 (stereo not drawn)	58	-5	42*	-2	17	i	22*	50*
CC(=O)c1cccc(Nc2nc(-c3ccccc3)cs2)c1	-5	-1	4	7	5	219	nt	nt
Cn1c(SCC(=O)Nc2cccc(F)c2)nnc1-c1cc2ccccc2o1	19	1	31*	8	9	200	4	3
CC1CN(S(=O)(=O)c2ccc(C(=O)N(CCCN(C)C)c3nc4c(Cl)cccc4s3)cc2)CC(C)O1 (stereo not drawn)	nt	4	5	-1	nt	749	nt	nt
Cc1ccc(S(=O)(=O)N2CCCCC2)cc1NC(=O)CSc1nnnn1C	13	0	15	-1	5	209	nt	nt
O=C(COc1ccccc1[N+](=O)[O-])OCC(=O)c1ccc(Br)s1	nt	1	45*	-1	nt	341	14*	38*
CCn1c(CNC(=O)c2ccco2)nnc1SCC(=O)Nc1ccc(Br)cc1F	32	-4	-3	-3	1	426	nt	nt
CCc1cc2cc(OC)c(OC)cc2nc1SCC(=O)Nc1nc2c(s1)CCCC2	17	nt	nt	nt	11	nt	nt	nt
Cc1ccc(NC(=O)OCc2cccs2)cc1	nt	nt	nt	nt	nt	186	nt	nt
COc1cccc(C(c2sc3nc(C)nn3c2O)N2CCc3ccccc3C2)c1 (stereo not drawn)	1	-1	33*	1	8	0	0	-8
Cc1ccc(S(=O)(=O)/N=C2/C=C(Sc3ncn[nH]3)C(=O)c3ccccc32)cc1	-70	108*	48*	-1	126*	810	27*	35*
NC(=O)c1ccc(SCC(=O)OCC(=O)NCC2CCCCC2)c([N+](=O)[O-])c1	nt	-6	31*	-3	nt	243	10	36*
CCOC(=O)CC(NC(=O)Cn1nnc(-c2ccccc2F)n1)c1ccc(OC)cc1 (stereo not drawn)	-20	4	30*	1	10	662	3	1
COc1cccc(Nc2nc(-c3cccs3)nc3ccccc23)c1	-39	-1	32*	-1	9	438	8	17
CCn1c(CC(=O)Nc2ccc(F)cc2)nnc1SCC(=O)Nc1nnc(C)s1	nt	-16	30*	3	nt	243	-1	0

Compound activity (PubChem BioAssay)
